Data: ChEMBL document CHEMBL4265908, “Structure-activity and structure-property relationships of novel Nrf2 activators with a 1,2,4-oxadiazole core and their therapeutic effects on acetaminophen (APAP)-induced acute liver injury” (Eur J Med Chem, 2018)

Legend:
[1] = target: T1, Nuclear factor erythroid 2-related factor 2 (Homo sapiens) (UniProt Q16236); experiment: Activation of Nrf2 in human HepG2-ARE-C8 cells assessed as induction of ARE-mediated luciferase activity at 20 uM after 24 hrs by luciferase reporter gene assay relative to control; format: cell-based
T1 sequence (whole entry): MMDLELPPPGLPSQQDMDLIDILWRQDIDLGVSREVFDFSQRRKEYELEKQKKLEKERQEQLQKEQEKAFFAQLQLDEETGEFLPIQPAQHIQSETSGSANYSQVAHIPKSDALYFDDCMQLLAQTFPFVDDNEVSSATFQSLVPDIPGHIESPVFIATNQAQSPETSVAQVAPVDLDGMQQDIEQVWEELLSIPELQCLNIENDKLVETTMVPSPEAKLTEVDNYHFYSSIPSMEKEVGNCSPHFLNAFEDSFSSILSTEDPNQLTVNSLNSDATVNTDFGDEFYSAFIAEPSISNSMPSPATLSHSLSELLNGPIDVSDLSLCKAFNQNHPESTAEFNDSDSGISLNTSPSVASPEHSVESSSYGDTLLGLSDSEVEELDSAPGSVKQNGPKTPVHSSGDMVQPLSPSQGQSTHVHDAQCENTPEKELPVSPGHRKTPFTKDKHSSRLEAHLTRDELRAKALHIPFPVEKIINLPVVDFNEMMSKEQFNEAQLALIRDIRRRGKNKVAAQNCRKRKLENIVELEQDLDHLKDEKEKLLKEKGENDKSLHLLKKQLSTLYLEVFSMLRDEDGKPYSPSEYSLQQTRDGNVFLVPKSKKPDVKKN
In short: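 HepG2-ARE-C8 cells stably carrying ARE-luciferase, grown in DMEM with 10% FBS at 37 °C and 5% CO2. Seeded at 5 × 10^4 cells/well, left overnight, then given compound diluted from a 10 mM DMSO stock for 24 h. Cells lysed and luciferase read as RLU. Inductivity = (RLUtest − RLUblank)/(RLUcontrol − RLUblank), with DMSO as control. Mean ± SEM of three experiments.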

[2] = target: T1, Nuclear factor erythroid 2-related factor 2 (Homo sapiens); experiment: Activation of Nrf2 in human LO2 cells assessed as increase in NQO1 mRNA expression level by qRT-PCR analysis; format: cell-based
In short: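 LO2 cells in DMEM with 10% FBS were exposed to 0, 2.5, 5, 10, 20 or 40 μM compound for 12 h. Transcripts measured by qRT-PCR: 40 cycles of 95 °C for 5 s and 60 °C for 30 s. Normalized to GAPDH and expressed as fold over the untreated control. Mean ± SD, n = 3.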

[3] = tested on: Mus musculus; experiment: In vivo activation of Nrf2 in APAP-induced liver injury in C57BL/6 mouse assessed as increase in HO-1 mRNA expression level administered ip for 7 consecutive days followed by APAP challenge 1 hr post last compound dose and measured after 24 hrs by qRT-PCR analysis; format: functional, organism-based
In short: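 Female C57BL/6 mice (20–25 g, n = 10/group) received 10, 50 or 100 mg/kg/day ip in saline for 7 days. One hour after the last dose they received APAP 300 mg/kg in saline. Killed 24 h later. Serum ALT/AST by kit. Liver homogenates (pH 7.0 phosphate) used for GSH (A420, μmol/g protein), GST (A412, U/mg protein) and SOD. Liver also analyzed by western blot (β-actin normalized), qRT-PCR (GAPDH normalized) and H&E.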

- Activity [1]: 24.7
- Activity [2]: Dose-dependent effect
Structure (SMILES): Cc1ccc(-c2noc(-c3ccc(F)c(F)c3)n2)cn1
- Activity [3]: Dose-dependent effect
